Only some compounds are listed: those with a hit (about 3% of all), similar ones and a draw of the others.
ROMK primary: ROMK potassium channel modulators, primary screen, cell-based, thallium flux, MLSMR library; ATP-sensitive inward rectifier potassium channel 1 (Homo sapiens), P48048; Tet-inducible ROMK, thallium flux fluorescence; actives lie on both sides; B-score at 10 µM; 2% of 130,000 active; AID 1918, 2009;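 active = signal ratio slope over the read window, or its plate-corrected B-score, at least 3 SD from the plate mean, either direction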;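 note: B-score of the F/F0 ratio slope over 7 to 12 s after thallium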
KCC2 mod: KCC2 cotransporter modulators, thallium flux, primary screen, cell-based, HEK293 KCC2, FluoZin-2 fluorescence, MLSMR. Solute carrier family 12 member 5 (Homo sapiens), Q9H2X9. 2.2% of 190,000 active. B-score of Tl+ flux slope (higher = more flux/activation; lower = inhibition) at 10 µM. AID 1456, 2008. KCC2 cells, thallium flux FluoZin-2 fluorescence;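 active = thallium flux slope and its plate-corrected score both differing from the plate sample mean at a set confidence after two filtering rounds, in either direction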;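 note: slope of fluorescence scaled to starting intensity during 10 to 20 s after thallium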
Rad51 HR inh: human RAD51 strand exchange inhibitors, primary screen, biochemical, fluorescence | DNA repair protein RAD51 homolog 1 (Homo sapiens), Q06609 | hRad51 DNA strand exchange, fluorescence dequenching | inhibition, % at 10 µM | 0.085% of 200,000 active | AID 1385, 2008;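 active = inhibition above 40% at the single screening dose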;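 note: 0% = DMSO control wells and 100% = blanks with heterologous ssDNA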
Target sequence (Q06609 whole entry, looked up): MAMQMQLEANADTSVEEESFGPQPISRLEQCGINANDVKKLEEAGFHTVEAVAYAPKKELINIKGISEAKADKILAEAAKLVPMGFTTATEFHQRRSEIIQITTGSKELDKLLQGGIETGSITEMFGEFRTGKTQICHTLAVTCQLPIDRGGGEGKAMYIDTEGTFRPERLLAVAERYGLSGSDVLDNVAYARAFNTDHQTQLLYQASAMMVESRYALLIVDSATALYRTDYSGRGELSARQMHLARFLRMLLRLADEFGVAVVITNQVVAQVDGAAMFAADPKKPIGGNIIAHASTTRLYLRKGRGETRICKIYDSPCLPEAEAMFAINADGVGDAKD
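Material: human Rad51–ssDNA filaments; Probe or stimulus: labelled 47-mer dsDNA for strand exchange; Doses: single 10 µM dose; Incubation: 37 °C 15-min filament assembly, 30-min compound preincubation, 15-min exchange; Technique: FRET fluorescence dequenching, excitation 485 nm, emission 520 nm; Measure: Fluorescence-based percent inhibition, control- and blank-normalised; Benchmarks: plate control and blank wells.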
PKD1 kinase inh: inhibitors of human PKD1 kinase, biochemical, fluorescence polarization. inhibition, % (test concentration not listed). Serine/threonine-protein kinase D1 (Homo sapiens), Q15139. PKD1 kinase fluorescence polarization assay. AID 797, 2007. 0.056% of 200,000 active; in the data active = inhibition above about 50%
ROMK retest: ROMK channel modulator hit retest, confirmation, cell-based, thallium flux, duplicate, resupplied hits | shares compounds with ROMK primary | fluorescence ratio; stronger effect = lower value | normalized thallium flux (F/F0 slope) at 10 µM | 54% of 3,000 active | AID 1917, 2009;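 active = Flux at 10 µM at least 3 SD below or above vehicle control mean in one or both replicates; inconclusive = no clear call, values can overlap the other calls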
Numbers without * were called inactive; u = inconclusive; x = not tested or not shown.

SMILES | ROMK primary | KCC2 mod | Rad51 HR inh | PKD1 kinase inh | ROMK retest
O=C1C2CCCCN2C(=O)N1CCN1CCN(c2ccc([N+](=O)[O-])cc2)CC1 (stereo not given) | -2.83* | x | -15.4 | 1.0 | 0.0473*
CCS(=O)(=O)c1ccc(O)c(NC(=O)Nc2ccc(C(C)(C)C)cc2)c1 | -2.5* | 0.907 | x | x | 0.0796
CCCn1c(SCC(=O)Nc2ccccc2C(=O)OC)nc2c1c(=O)n(C)c(=O)n2C | x | -0.687 | -8.4 | 2.6 | x
COc1cccc(C(=O)N(C)c2nnc(-c3ccncc3)s2)c1 | x | 0.551 | x | -3.5 | 0.0808
O=C(Nc1ccc(Cl)c([N+](=O)[O-])c1)ONC1=NCCCCC1 | -0.00949 | 0.0991 | 11.6 | 2.6 | x
COC(=O)[C@@]1(Cc2ccc(F)cc2)[C@H]2c3cc(C(=O)N4CCCC4)n(CCc4ccc(O)c(O)c4)c3C[C@H]2CN1C(=O)c1ccccc1 | -2.28 | 0.0192 | x | -5.7 | u
Cc1ccc(Cn2ncc3c(N4CCN(c5ccccc5C)CC4)ncnc32)cc1 | x | 0.12 | -9.6 | -10.3 | x
O=[N+]([O-])c1ccc(S(=O)(=O)CC(CN2CCCCC2)N2CCCCC2)cc1 (stereo not given) | -4.77* | 1.39 | 5.5 | -4.8 | 0.0529*
CCSc1nnc(NC(=O)C(C)(C(F)(F)F)C(F)(F)F)s1 | -2.99 | x | -0.1 | -13.9 | x
Cc1ccc(S(=O)(=O)c2c(N)n(Cc3ccco3)c3nc4ccccc4nc23)cc1 | -1.48 | x | -133.4 | -16.0 | x
OCCC1CN(CCCn2cccn2)CCN1C1CCCCC1 (stereo not given) | -0.39 | 0 | 4.8 | -7.0 | x
O=C(COc1ccc2ccccc2c1)NNC(=O)c1cnccn1 | -1.23 | 0.426 | x | 4.0 | x
COc1ccc(C(=O)CSc2[nH]c(=O)cc(C(F)(F)F)c2C#N)cc1 | x | x | -3.1 | x | 0.0684*
COc1ccc(C2=CC(=O)CCC2)cc1 | x | x | 1.5 | x | x
CC12CC(NC(=O)N1c1cccc(C(=O)N3CCN(c4ccccc4)CC3)c1)c1ccccc1O2 (stereo not given) | x | -0.856 | -1.3 | -4.3 | x
COc1ccc(/C=C/C(=O)N[C@H](C(=O)O)C(C)C)cc1 | 0.0151 | 0.229 | 1.8 | 0.3 | x
CSc1nc2[nH]c3c(c2c2nnnn12)CCCC3 | x | -0.354 | x | 11.1 | 0.0716
Cc1ccc(C2(CCNC(C)c3cccs3)CCOC(C(C)C)C2)cc1 (stereo not given) | -0.083 | 1.78 | -19.2 | -7.2 | x
CCCCCc1ccc(OCCCC[n+]2ccc(C)cc2)c(CCCCC)c1 | -5.65* | 1.24 | -4.1 | 10.5 | 0.0474*
COc1cccc(N2CCN(c3ncnc4c3[nH]c3ccc(F)cc34)CC2C)c1 (stereo not given) | -2.95* | -1.02 | 3.1 | -7.2 | 0.057*
Fc1ccc(-c2nn(-c3ccccc3)cc2CNCc2ccccc2)cc1 | -2.57* | -0.515 | 6.1 | -2.2 | 0.0467*
CC(=O)N/C(=C\c1ccccc1)C(=O)OCC(=O)N(C)C1CCCCC1 | x | 0.663 | -4.3 | -1.3 | x
CC12COC3(C(=O)Nc4ccc(F)cc4)CC1CCC32C (stereo not given) | x | 0.707 | -3.5 | 1.4 | x
CC(NC(=O)CCn1nc(-c2ccc(Cl)cc2)ccc1=O)c1ccccc1 (stereo not given) | -1.09 | -0.125 | -1.6 | -0.9 | x
COc1ccc(C(=O)/C(=C\c2ccco2)N2C=CC=CC2=C(C#N)C#N)cc1 | x | x | 0.6 | -3.0 | 0.0382*
SMILES | ROMK primary | KCC2 mod | Rad51 HR inh | PKD1 kinase inh | ROMK retest
O=C(NCCCN1CCOCC1)C(=O)N/N=C/c1ccccc1O | x | 0 | x | x | x
O=C(NCc1ccccn1)C1CC(c2ccccc2O)=NO1 (stereo not given) | 2.56* | -1.6 | -4.5 | -7.4 | 0.0877
[O-]/[N+](=C\c1ccncc1)c1ccccc1 | x | 0.47 | x | -1.5 | 0.0825
CNC(=O)c1nnsc1S(=O)(=O)c1ccc(Cl)cc1 | -5.61* | -0.427 | -3.3 | -6.9 | 0.0533*
COC(=O)c1cc(C(=O)N2CCN(c3cccc(Cl)c3)CC2)cc([N+](=O)[O-])c1 | 3.72* | -0.783 | 7.4 | -7.1 | u
O=c1[nH]c2cc(Cl)ccc2n1-c1ccccc1 | 1.22 | -1.43 | -12.5 | 3.4 | x
COc1ccc(NC(=O)c2cc(-c3cccnc3)nc3c(C)c(C)ccc23)c(OC)c1 | -0.114 | x | -6.6 | 1.1 | x
CCN=c1scc(-c2ccc3c(c2)NC(=O)CO3)n1N=C1CCCC1 | x | -1.38 | -18.9 | 11.1 | 0.079
CC(C)(C)c1ccc2c(c1)OC(C(=O)N/N=C/c1ccc([N+](=O)[O-])o1)CO2 (stereo not given) | x | x | 16.7 | x | x
